Experimental data reported in ChEMBL document CHEMBL4052819 (2017).
≈ marks a conversion by molar mass, not a printed value. Calls of active or inactive are those of the source. No cut-off for these calls is given here. Non-standard residues stand in square brackets, D forms with d. Residues, ends and D or L forms follow the SMILES beside them. Cha = N[C@@H](CC1CCCCC1)C(=O)O; Dab = NCC[C@H](N)C(=O)O

Experiments:
[1] = tested on: Staphylococcus aureus; experiment: Antibiofilm activity against methicillin-resistant Staphylococcus aureus LAC established catheter-associated biofilm model at 5 times MIC after 72 hrs relative to control; assay type: functional
[2] = tested on: Escherichia coli; experiment: Antibacterial activity against Escherichia coli ATCC 25922 after 18 to 20 hrs by broth microdilution method; assay type: functional
Outline: (§1)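 Broth microdilution in tryptic soy broth: 2-fold dilutions mixed 1:1 with ~1.5 × 10^5 CFU/mL inoculum, final 0.5–32 μg/mL; 37 °C, 18–20 h. MIC taken as lowest concentration giving no visible growth. At least three independent experiments, one replicate each.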

[3] = tested on: Pseudomonas aeruginosa; experiment: Antibacterial activity against Pseudomonas aeruginosa ATCC 27853 after 18 to 20 hrs by broth microdilution method; assay type: functional; outline: as §1
[4] = tested on: Staphylococcus aureus; experiment: Antibacterial activity against Staphylococcus aureus ATCC 29213 after 18 to 20 hrs by broth microdilution method; assay type: functional; outline: as §1
[5] = tested on: Staphylococcus aureus; experiment: Antibacterial activity against methicillin-resistant Staphylococcus aureus ATCC 43300 after 18 to 20 hrs by broth microdilution method; assay type: functional
Outline: (§2)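 Broth microdilution in tryptic soy broth: 2-fold dilutions mixed 1:1 with ~1.5 × 10^5 CFU/mL bacterial suspension in TSB, final 0.5–32 μg/mL, 37 °C for 18–20 h. MIC = lowest concentration with no visible growth. At least three independent experiments, one replicate each.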

[6] = tested on: Acinetobacter baumannii; experiment: Bactericidal activity against Acinetobacter baumannii ATCC 19606; assay type: functional; settings: ATCC 19606 = CIP 70.34 = JCM 6841, read-out: MBC99.9
Outline: (§3)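 MBC from MIC plates at end point: 50 μL from each well with no visible growth plated on tryptic soy agar and counted. MBC taken as lowest concentration giving ≥99.9% fall in viable count relative to initial inoculum. Three independent experiments, one replicate each.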

[7] = tested on: Escherichia coli; experiment: Bactericidal activity against Escherichia coli ATCC 25922; assay type: functional; settings: read-out: MBC99.9; outline: as §3
[8] = tested on: Pseudomonas aeruginosa; experiment: Bactericidal activity against Pseudomonas aeruginosa ATCC 27853; assay type: functional; settings: read-out: MBC99.9; outline: as §3
[9] = tested on: Pseudomonas aeruginosa; experiment: Bactericidal activity against Pseudomonas aeruginosa ATCC 27853 at 16 to 32 ug/ml after 24 hrs by time-kill assay; assay type: functional
Outline: (§4)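 Time-kill at 8, 16 and 32 μg/mL; survivors counted on tryptic soy agar at 0, 2, 4, 6 and 24 h. Three independent experiments, one replicate each.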

[10] = tested on: Pseudomonas aeruginosa; experiment: Bactericidal activity against Pseudomonas aeruginosa ATCC 27853 at 8 ug/ml after 2 hrs by time-kill assay relative to control; assay type: functional; outline: as §4
[11] = tested on: Staphylococcus aureus; experiment: Bactericidal activity against Staphylococcus aureus ATCC 29213 at 32 ug/ml after 4 hrs by time-kill assay relative to control; assay type: functional; outline: as §4
[12] = tested on: Escherichia coli; experiment: Antibacterial activity against Escherichia coli ATCC 25922 after 18 to 20 hrs in presence of 95% serum by broth microdilution method; assay type: functional
Outline: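 Same microdilution with human serum as medium: compound 2-fold diluted in 100% serum, mixed 1:1 with 90% serum holding ~1.5 × 10^5 CFU/mL, giving 95% serum and final 0.5–64 μg/mL. MIC read as no visible growth after incubation as for the broth test.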

[13] = tested on: Escherichia coli; experiment: Antibacterial activity against Escherichia coli ATCC 25922 in presence of 100% serum after 6 hrs by broth microdilution method; assay type: functional; settings: ATCC 25922, 6 h
Outline: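 Serum stability: compound added to 100% human serum at final 64 μg/mL, held at 37 °C, sampled at 0, 6, 12 and 24 h. […] Residual activity compared with untreated control.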

[14] = tested on: Acinetobacter baumannii; experiment: Antibacterial activity against carbapenem-resistant Acinetobacter baumannii clinical isolate expressing beta-lactamase OXA-23, 24/40 after 18 to 20 hrs by broth microdilution method; assay type: functional; outline: as §2
[15] = tested on: Enterobacter cloacae; experiment: Antibacterial activity against carbapenem-resistant Enterobacter cloacae clinical isolate expressing beta-lactamase NDM after 18 to 20 hrs by broth microdilution method; assay type: functional; outline: as §2
[16] = tested on: Escherichia coli; experiment: Antibacterial activity against carbapenem-resistant Escherichia coli clinical isolate expressing beta-lactamase NDM after 18 to 20 hrs by broth microdilution method; assay type: functional; outline: as §2
[17] = tested on: Staphylococcus aureus; experiment: Antibacterial activity against methicillin-resistant Staphylococcus aureus LAC; assay type: functional
[18] = tested on: Pseudomonas aeruginosa; experiment: Bactericidal activity against Pseudomonas aeruginosa ATCC 27853 at 16 ug/ml after 60 mins in presence of LPS; assay type: functional
Outline: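 P. aeruginosa at ~10^6 CFU/mL in TSB with E. coli O111:B4 LPS (final 10, 25, 50 or 100 μg/mL), then compound at final 16 μg/mL. Incubated 37 °C, 200 rpm, 60 min; survivors counted on TSA. Three independent experiments, one replicate each.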

[19] = tested on: Pseudomonas aeruginosa; experiment: Induction of cytoplasmic membrane depolarization in Pseudomonas aeruginosa ATCC 27853 at >= 16 ug/ml by DiSC3(5) probe-based fluorescence assay; assay type: functional
[20] = tested on: Pseudomonas aeruginosa; experiment: Induction of cytoplasmic membrane damage in Pseudomonas aeruginosa ATCC 27853 assessed as intracellular potassium ion release at 32 to 64 ug/ml by PBFI probe-based fluorescence assay; assay type: functional, cell-based
Outline: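 Mid-log cells washed and suspended in 5 mM HEPES pH 7.2 + 5 mM glucose. PBFI K+ probe added at final 2 μM, then compound at final 8–64 μg/mL; fluorescence read at ex 346/em 505 nm. Three independent experiments; change in fluorescence analysed by ANOVA with Tukey HSD.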

For `CC(C)C[C@H](NC(=O)[C@@H](Cc1ccccc1)NC(=O)[C@H](CCN)NC(=O)[C@H](Cc1ccccc1)NC(=O)[C@H](CCN)NC(=O)[C@@H](N)CC1CCCCC1)C(=O)N[C@@H](CCN)C(=O)N[C@H](CC(C)C)C(=O)N[C@@H](Cc1ccccc1)C(=O)N[C@@H](CO)C(N)=O` (H-[Cha][Dab]F[Dab][dF]L[Dab][dL]FS-NH2), the Activity [1] was 3 deltalog10CFU/ml, the MIC [2] was 0.5 to 1 µg/mL (≈ 0.408 to 0.816 µM) and the MIC [3] was 0.5 to 1 µg/mL (≈ 0.408 to 0.816 µM). The MIC [4] was 2 to 4 µg/mL (≈ 1.63 to 3.26 µM), the MIC [5] was 4 µg/mL (≈ 3.26 µM) and the MBC [6] was 4 to 8 µg/mL (≈ 3.26 to 6.53 µM). The MBC [7] was 8 to 16 µg/mL (≈ 6.53 to 13.1 µM), the MBC [8] was 2 to 4 µg/mL (≈ 1.63 to 3.26 µM) and the Activity [9] was “Active”. It also gave an Activity [10] of 2.2 deltalog10CFU/ml, an Activity [11] of 5.4 deltalog10CFU/ml and an MIC [12] of 8 µg/mL. For the same compound, the MIC [13] was 4 to 8 µg/mL, the MIC [14] was 0.5 µg/mL (≈ 0.408 µM) and the MIC [15] was 0.5 µg/mL (≈ 0.408 µM). For the same compound, the MIC [16] was 0.5 µg/mL (≈ 0.408 µM), the MIC [17] was 8 µg/mL (≈ 6.53 µM) and the Activity [18] was “inactive”. For the same compound, the Activity [19] was “Active” and the Activity [20] was “Active”.
